Reference: ChEMBL document CHEMBL1134600, “Synthesis and evaluation of cryptolepine analogues for their potential as new antimalarial agents” (J Med Chem, 2001)
Where “and” joins values, the source holds several entries; their conditions need not be identical. Equal entries are not always repeated.

Key:
[1] = test system: Plasmodium falciparum; experiment: In vitro inhibitory activity against chloroquine-sensitive Plasmodium falciparum HB3
[2] = test system: DLD-1; experiment: Cytotoxicity against DLD-1 cells when the drug is exposed for a time of 1 hr; format: functional, cell-based; details: Homo sapiens, DLD-1, 1 h
[3] = molecular target: T1, Histidine-rich protein PFHRP-II (Plasmodium falciparum) (UniProt P05227); experiment: Inhibition of beta-hematin formation; Yes; format: functional
T1 sequence (whole entry): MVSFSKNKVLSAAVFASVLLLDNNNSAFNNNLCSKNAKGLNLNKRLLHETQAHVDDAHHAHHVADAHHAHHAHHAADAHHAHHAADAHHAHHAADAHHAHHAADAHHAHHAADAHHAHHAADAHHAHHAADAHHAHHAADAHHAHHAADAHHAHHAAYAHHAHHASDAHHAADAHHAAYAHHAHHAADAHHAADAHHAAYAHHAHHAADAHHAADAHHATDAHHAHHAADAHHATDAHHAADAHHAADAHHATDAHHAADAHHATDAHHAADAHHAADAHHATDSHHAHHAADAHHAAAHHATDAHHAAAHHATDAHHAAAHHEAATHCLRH

[4] = test system: A549; experiment: Cytotoxicity against A549 cells when the drug is exposed for a time of 1 hr; format: functional, cell-based; details: Homo sapiens, A549, 1 h
[5] = test system: Plasmodium falciparum; experiment: In vitro inhibitory activity against chloroquine-resistant Plasmodium falciparum K1; format: functional, organism-based
Outline: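 Early ring-stage parasites in human A+ erythrocytes, RPMI 1640 with A+ serum and glucose. Twofold serial dilutions in duplicate from DMSO stocks (final DMSO ≤0.5%), 2.5% hematocrit, 1% parasitemia. Incubated 48 h at 37 °C under 93% N2/3% O2/4% CO2. Growth read as parasite lactate dehydrogenase activity (APAD/NBT reagent, 15 min, OD 550 nm). IC50 by linear regression, at least three separate determinations.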

[6] = test system: Mus musculus; experiment: Inhibitory activity against Plasmodium berghei (ANKA) in mice at a dose of 20 mg/kg for 4 days; format: functional; design: scale not given: the % may be the effect or the level left
Outline: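 Peters' 4-day suppressive test. Female BALB/c mice (18-20 g) were inoculated iv with 1 × 10⁷ P. berghei ANKA-infected erythrocytes. Drug was given ip in 0.2 mL daily for 4 consecutive days, 5 mice per group, with chloroquine diphosphate as positive control. Blood smears were taken on day 5. % suppression of parasitemia was calculated against untreated infected controls for each dose.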

[7] = test system: MAC15A; experiment: Cytotoxicity against MAC15a cells when the drug is exposed for a time of 1 hr; format: functional, cell-based; details: Mus musculus
[8] = test system: MAC15A; experiment: Cytotoxicity against MAC15a cells when the drug is exposed for a time of 96 hr; format: functional, cell-based; details: Mus musculus
[9] = molecular target: T1, Histidine-rich protein PFHRP-II (Plasmodium falciparum); experiment: Inhibition of beta-hematin formation; No; format: functional
[10] = test system: DLD-1; experiment: Cytotoxicity against DLD-1 cells when the drug is exposed for a time of 96 hrS; format: functional, cell-based; details: Homo sapiens, DLD-1, 96 h
[11] = test system: A549; experiment: Cytotoxicity against A549 cells when the drug is exposed for a time of 96 hrs; format: functional, cell-based; details: Homo sapiens, A549, 96 h

Row | SMILES | IC50 [1] | IC50 [2] | beta-hematin formation inhibition (yes/no) [3] | IC50 [4] | IC50 [5] | IC50 [7] | also measured
1 | C[n+]1c2ccccc2cc2[n-]c3c([N+](=O)[O-])cc([N+](=O)[O-])cc3c21 | 0.45 µM | > 100 µM | Inhibition | > 100 µM | 0.65 µM | 28.5 µM | Activity [6]: 20.3% and 30.2%
2 | CCN(CC)CCCC(C)Nc1ccnc2cc(Cl)ccc12.O=P(O)(O)O.O=P(O)(O)O (centres undefined) [CHLOROQUINE PHOSPHATE] |  |  | Inhibition |  |  |  | 
3 | C[n+]1c2ccccc2cc2[n-]c3c([N+](=O)[O-])cccc3c21 | 4.14 µM | > 100 µM |  | > 100 µM | 6.92 µM | > 100 µM | Activity [6]: 11.9% and 23.5%
4 | C[n+]1c2ccc(Br)cc2c(Cl)c2[nH]c3ccccc3c21 |  |  |  |  | 4.75 µM |  | 
5 | C[n+]1c2ccccc2c(Cl)c2[nH]c3ccc(Cl)cc3c21 |  |  |  |  | 7.62 µM |  | 
6 | C[n+]1c2ccc(Br)cc2cc2[nH]c3ccc(Br)cc3c21.[I-] | 0.026 µM |  | Inhibition |  | 0.049 µM |  | IC50 [8]: 6.04 µM
7 | C[n+]1c2ccccc2c(Cl)c2[nH]c3ccccc3c21 | 1.67 µM |  |  |  | 0.24 µM | 30.5 µM | 
8 | C[n+]1c2ccccc2c(Cl)c2[nH]c3cc(Cl)ccc3c21 |  |  |  |  | 27 µM | 14.4 µM | 
9 | NC(=O)c1c2nc3ccccc3c-2[nH]c2ccccc12 |  |  |  |  | > 100 µM |  | inhibition [9]: No inhibition
10 | C[n+]1c2ccccc2cc2[nH]c3ccccc3c21 [CRYPTOLEPTINE IODIDE] |  | 93 µM |  | 61.4 µM | 0.44 µM | 67.2 µM | inhibition [3]: Inhibition; IC50 [10]: 1.44 µM; IC50 [11]: 0.55 µM; IC50 [8]: 9.65 µM
11 | CC(=O)Nc1ccc2[n-]c3cc4ccccc4[n+](C)c3c2c1 | 0.47 µM | > 100 µM |  | > 100 µM | 0.52 µM | > 100 µM | IC50 [10]: 20.4 µM; Activity [6]: 13.3% and 14.7%; IC50 [11]: 5.04 µM; IC50 [8]: 15.5 µM
12 | c1ccc2nc3c(cc2c1)[nH]c1ccccc13 [QUINDOLINE] |  |  |  |  | > 100 µM |  | inhibition [9]: No inhibition
13 | C[n+]1c2ccccc2cc2[n-]c3ccc([N+](=O)[O-])cc3c21 | 0.14 µM | 48.9 µM | Inhibition | 35.6 µM | 0.65 µM | 35.4 µM | 
14 | C[n+]1c2ccccc2c(Cl)c2[nH]c3cc(Br)ccc3c21 |  |  |  |  | 7.18 µM | 23.1 µM | 
15 | O=C(O)c1c2nc3ccccc3c-2[nH]c2ccccc12 |  |  |  |  | > 100 µM |  | inhibition [9]: No inhibition
16 | C[n+]1c2ccc(Br)cc2cc2[nH]c3ccccc3c21.[I-] | 0.45 µM | > 100 µM | Inhibition | > 100 µM | 0.26 µM | > 100 µM | IC50 [10]: 2.29 µM; IC50 [11]: 2.07 µM; IC50 [8]: 5.79 µM
17 | C[n+]1c2ccccc2cc2[nH]c3ccc(Br)cc3c21.[I-] | 0.19 µM |  | Inhibition |  | 0.26 µM | 66.2 µM | 
